Screening data deposited in PubChem by several laboratories.
UPR CHOP act: activators of apoptotic arm of unfolded protein response (CHOP). actives 0.34% (n = 330,000). CHO-CHOP luciferase reporter, UPR activation, luminescence; percent of tunicamycin response over DMSO baseline. activation, % at 10 µM;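 active means at 10 µM dose, activation of 40% or more, normalized to positive control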;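 further: 100% = tunicamycin at 10 µg/mL and 0% = DMSO alone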
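Test system: CHO CHOP reporter cells. Input: 500 CHO-CHOP cells per well. Medium: F12 with 10% FBS. Technique: luciferase luminescence. Measure: percent activation relative to tunicamycin control. Dosing: 10 µM compound, 0.5% DMSO. Timing: 16-18 h cell attachment, then 6 h compound exposure, 37 °C.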
XBP1 UPR activ: activators of adaptive arm of unfolded protein response (XBP1). AID 463104. CHO-XBP1 luciferase reporter, IRE1-XBP1 UPR activation, luminescence; percent of tunicamycin response, DMSO as zero. actives 0.33% (n = 330,000). activation, % at 20 µM;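 active means versus positive control, 20 µM dose yields 30% or more activation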;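 further: 100% = tunicamycin at 10 µg/mL and 0% = DMSO only wells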
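Assay system: CHO-XBP1 luciferase reporter cells; Schedule: 6 h treatment, 37 °C; Detection: glow luminescence from Steady-Glo reagent; Benchmarks: high control tunicamycin 10 µg/mL final, low control DMSO vehicle only.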
GAA850 FXN act: activators of GAA850 frataxin (FXN) promoter; HEK293 lucGAA850 FXN promoter luciferase reporter, 24 h; percent of 10 µM SAHA response; activation, % at 6 µM; actives 0.56% (n = 360,000); AID 540364;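 active means activation above the average of all compounds screened plus 3 SD, cutoff fixed separately per campaign, cut at about 7.5% in these data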;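 further: 0% = DMSO wells and 100% = 10 µM SAHA wells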
CHOP inhibitor: blocks CHOP induction under ER stress; AID 2732; actives 3.8% (n = 220,000); inhibition, % at 10 µM; CHO-K1 CHOP-promoter luciferase, tunicamycin-induced, 15-18 h;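 active means compounds that reduced the stress-induced luciferase reporter signal by more than about 70% of percent inhibition, limit read from the data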;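 further: 0% = tunicamycin plus vehicle and 100% = wells without tunicamycin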
An asterisk follows results filed as active; . = not tested or not shown; ! = a repeat was not active. The sample as a whole holds a higher share of hits than the screen did.

SMILES	UPR CHOP act	XBP1 UPR activ	GAA850 FXN act	CHOP inhibitor
CC(C)c1ccc(CN2CCC2(C)C(=O)Nc2cccc(Oc3ccccc3)c2)cc1 (centres undefined)	.	.	0.2	.
N/C(Cc1ccc([N+](=O)[O-])cc1)=N\OC(=O)C(c1ccccc1)c1ccccc1	3.1	-0.2	-3.7	83.4*
O=CNc1cc(-c2ccoc2)cn2c(-c3ccc(F)cc3)cnc12	.	.	-0.6	.
CC(C)(C)c1cnnn1-c1ccc(C=O)cc1	1.8	0.7	0.5	-11.7
CCc1ccccc1N(CC)C(=O)CCc1nc(-c2ccc(C)cc2)no1	-0.9	-3.3	0.7	59.8
COc1ccc(-c2[nH]c(-c3ccc(SC)cc3)nc2SCC(=O)Nc2nccs2)cc1	1.5	2.9	-1.0	76.6*
Cc1ccc2nc(NC(=O)C3CCCN(S(=O)(=O)c4cccc5nonc45)C3)sc2c1 (centres undefined)	3.9	-0.3	.	35.5
CSc1nc(Oc2ccccc2)c2sccc2n1	-3.8	-1.1	0.7	51.3
CCc1ccc(NC(=O)c2ccc3c(c2)C(=O)N(CCOC)C3Nc2ccc(CC)cc2)cc1 (centres undefined)	27.8	29.8	-0.5	93.7*
O=C(CSc1nc(C2CC2)nc2ccccc12)N1CCc2ccccc2C1	0.5	-0.8	.	74.5*
Cc1cccc2cc3ccccc3nc12	5.0	-0.9	0.9	.
COc1ccc(C(=O)CN2CCN(CCN3C(=O)c4cccc5cccc(c45)C3=O)CC2)cc1	-0.5	-4.0	-2.9	.
CC(c1ccco1)N(C(=O)C12CC3(C)CC(C)(CC(C)(C3)C1)C2)c1ccccn1 (centres undefined)	-1.3	-1.5	2.8	86.2*
COc1ccc(NC(=O)CSc2nnc3n2CCCCC3)cc1OC	.	.	-0.4	.
Cc1ccc(-c2nc(-c3ccncc3)no2)cc1	.	.	3.6	.
Cc1ccc(Cl)cc1NC(=O)COC(=O)C12CC3CC(CC(C3)C1)C2	3.0	0.6	2.1	78.9*!
C[C@@H]1CN([C@H](C)CO)C(=O)CCCn2cc(nn2)CO[C@H]1CN(C)S(=O)(=O)c1ccccc1	.	.	0.8	.
COc1ncnc2c1ncn2CCCNC1CCN(Cc2ccccc2)CC1	.	.	-0.6	.
CCc1nc2ccc(C(=O)N(C)Cc3ccccc3)cn2c1N(C)Cc1ccc(OC)cc1	.	.	1.3	.
Cc1cccc(C)c1OCC(O)CN(Cc1ccccc1O)C1CCCCC1 (centres undefined)	-0.2	-3.9	-3.8	85.5*
CC(=O)C1CCC2C3C=CC4=CC(=O)CCC4(C)C3CCC12C (centres undefined)	.	.	-0.5	.
C=CCSc1nc(Oc2ccccc2)c2sccc2n1	-1.1	1.3	5.8	72.4*
Cc1ccccc1N1CC(=O)N(c2ccccc2C)CC1=O	-3.4	-3.2	-0.1	4.5
Cc1cccc2sc(NC(=O)C3CCN(S(=O)(=O)c4cc([N+](=O)[O-])ccc4Cl)CC3)nc12	9.1	0.1	-1.1	70.5*
COC(=O)c1ccc(Oc2nc3c(c(=O)n(C)c(=O)n3C)n2CCC(C)C)cc1	1.5	-4.4	0.1	75.4*
SMILES	UPR CHOP act	XBP1 UPR activ	GAA850 FXN act	CHOP inhibitor
CC(C)=C1C2CCC1C1C(=O)N(NC(=O)COc3ccc(Cl)c(C)c3)C(=O)C21 (centres undefined)	-2.2	1.4	-0.4	71.3*
CN1CCN(c2cc(-c3ccc4ccccc4c3)nc3ccnn23)CC1	.	.	-0.2	.
Cc1ccc(CN2C(=O)N/C(=C\c3ccc(N4CCOCC4)cc3)C2=O)cc1	3.0	7.1	2.9	92.3*
CCCNC(=O)C1(C)CCCN(Cc2ccc(-c3ccccn3)cc2)C1 (centres undefined)	.	.	0.4	.
COc1cc(/C=C2\CCC(C)C3=C(c4cc(OC)c(OC)c(OC)c4)C(C#N)=C(N)OC32)cc(OC)c1OC (centres undefined)	.	.	2.8	.
O=C(NNC(=O)c1ccc(-c2ccccc2)cc1)c1ccccc1	5.9	-2.3	1.5	80.7*
Cc1ccc2[nH]c(=O)c(N3CCOCC3)c(-c3ccccc3)c2c1	0.1	-1.6	-0.5	76.3*
CCOC(=O)c1c(NC(=O)CSc2ncnc3ccccc23)sc(C(C)=O)c1C	1.5	-2.2	-0.4	74.7*
COc1ccc(C2C(Oc3ccccc3)C(=O)N2c2cc(C)ccc2C)cc1OC (centres undefined)	1.0	1.2	-0.5	19.6
Cn1c(NCc2ccccc2F)nc2cc(-c3cccc(C(F)(F)F)c3)sc2c1=O	.	.	1.4	.
CCc1cc2c(-c3ccccc3)cc(=O)oc2cc1OC(=O)c1cccs1	-2.4	1.9	-0.3	70.4*
O=C(CNC(=O)C1CCCCC1)OCn1nnc2ccccc2c1=O	0.8	-2.1	0.4	36.3
